Results as given in ChEMBL document CHEMBL3217531, “Potential Drug Abuse Therapeutics Derived from the Hallucinogenic Natural Product Salvinorin A” (Medchemcomm, 2011).
The source made the active and inactive calls. No cut-off for these calls is given here.

How the values were obtained:
[1] = target: T1, Kappa-type opioid receptor (Homo sapiens, UniProt P41145); assay: Displacement of [3H]U69593 from human kappa opioid receptor expressed in CHO cell membrane after 2 hrs by scintillation counting analysis; assay type: cell membranes
Mu-type opioid receptor = Mu-type opioid receptor (Homo sapiens, UniProt P35372); assay: Displacement of [3H]DAMGO from human mu opioid receptor expressed in CHO cell membrane after 2 hrs by liquid scintillation counting analysis; assay type: cell membranes
[2] = target: T1, Kappa-type opioid receptor; assay: Agonist activity at human kappa opioid receptor expressed in CHO cell membrane assessed as [35S]GTPgammaS binding after 3 hrs by liquid scintillation counting analysis relative to (-)-U50488H; assay type: functional, cell membranes
[3] = target: Delta-type opioid receptor (Homo sapiens, UniProt P41143); assay: Displacement of [3H]DADLE from human delta opioid receptor expressed in CHO cell membrane after 2 hrs by liquid scintillation counting analysis; assay type: cell membranes
[4] = target: T1, Kappa-type opioid receptor; assay: Agonist activity at human kappa opioid receptor expressed in CHO cell membrane assessed as [35S]GTPgammaS binding after 3 hrs by liquid scintillation counting analysis; assay type: functional, cell membranes
[5] = target: T1, Kappa-type opioid receptor; assay: Agonist activity at human kappa opioid receptor expressed in CHO cell membrane by [35S]GTPgammaS binding assay; assay type: functional, cell membranes
Rattus norvegicus = assay: Antiaddiction activity in rat assessed as reduction in cocaine-induced drug seeking activity at 1 mg/kg, ip treated for 5 to 10 mins prior to priming injection of cocaine measured for 2 hrs; assay type: functional, organism-based; parameters: dose 1 mg/kg
In short: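 Rats trained on FR5 cocaine self-administration (0.5 mg kg⁻¹/infusion, paired light cue, 2 h sessions). Extinction with sterile heparinized saline until active lever responses <20 per 2 h session. Next day, IP vehicle (75% DMSO) or test dose 5–10 min before IP cocaine prime (20 mg kg⁻¹). Active lever responding recorded for 2 h. N = 6 at 1 mg kg⁻¹; mean ±SEM.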

Chain of Mu-type opioid receptor (P35372 whole entry): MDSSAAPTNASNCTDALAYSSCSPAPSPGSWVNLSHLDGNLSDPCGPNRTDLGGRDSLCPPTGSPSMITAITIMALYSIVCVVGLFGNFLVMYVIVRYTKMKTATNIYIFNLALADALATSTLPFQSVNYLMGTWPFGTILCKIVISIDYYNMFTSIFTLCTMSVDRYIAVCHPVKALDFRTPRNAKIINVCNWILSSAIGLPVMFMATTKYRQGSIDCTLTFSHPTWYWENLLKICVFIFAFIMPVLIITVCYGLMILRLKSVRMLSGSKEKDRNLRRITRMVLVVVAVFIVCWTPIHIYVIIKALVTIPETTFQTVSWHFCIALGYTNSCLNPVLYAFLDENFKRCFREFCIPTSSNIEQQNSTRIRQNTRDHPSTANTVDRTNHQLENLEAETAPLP
T1 sequence (P41145 whole entry): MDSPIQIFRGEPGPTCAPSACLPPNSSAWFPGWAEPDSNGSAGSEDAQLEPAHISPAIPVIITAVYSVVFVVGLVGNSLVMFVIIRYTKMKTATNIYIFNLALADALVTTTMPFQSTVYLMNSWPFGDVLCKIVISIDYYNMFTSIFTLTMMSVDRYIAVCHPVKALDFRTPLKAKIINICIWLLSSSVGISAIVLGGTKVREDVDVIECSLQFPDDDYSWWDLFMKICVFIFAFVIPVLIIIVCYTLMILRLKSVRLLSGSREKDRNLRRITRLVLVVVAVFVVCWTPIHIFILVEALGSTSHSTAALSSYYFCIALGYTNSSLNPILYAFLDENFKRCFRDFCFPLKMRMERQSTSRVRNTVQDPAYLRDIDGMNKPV
Chain of Delta-type opioid receptor (P41143 whole entry): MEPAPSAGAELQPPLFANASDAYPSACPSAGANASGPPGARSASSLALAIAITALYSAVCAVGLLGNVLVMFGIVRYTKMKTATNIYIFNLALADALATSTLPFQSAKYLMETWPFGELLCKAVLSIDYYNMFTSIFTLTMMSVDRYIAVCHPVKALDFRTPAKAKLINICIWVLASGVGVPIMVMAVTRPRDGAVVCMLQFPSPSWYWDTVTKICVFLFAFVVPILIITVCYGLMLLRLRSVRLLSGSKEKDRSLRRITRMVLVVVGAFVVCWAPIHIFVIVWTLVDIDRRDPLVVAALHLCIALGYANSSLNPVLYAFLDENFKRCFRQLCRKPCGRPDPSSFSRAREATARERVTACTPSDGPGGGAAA

## COCO[C@H]1C[C@@H](C(=O)OC)[C@]2(C)CC[C@H]3C(=O)O[C@H](C(=O)N4CCCCC4)C[C@]3(C)[C@H]2C1=O
[1]
  Ki: 59 nM
Mu-type opioid receptor
  Ki: > 3000 nM
[2]
  Emax: 113%
[3]
  Ki: > 3000 nM

## COC(=O)[C@@H]1C[C@H](O[C@H]2CCCO2)C(=O)[C@H]2[C@@]1(C)CC[C@H]1C(=O)O[C@H](c3ccoc3)C[C@]21C
[1]
  Ki: 81 nM
Mu-type opioid receptor
  Ki: > 10000 nM
[4]
  ED50: 690 nM
[2]
  Emax: 103%
[3]
  Ki: > 10000 nM

## CCO[C@H](C)O[C@H]1C[C@@H](C(=O)OC)[C@]2(C)CC[C@H]3C(=O)O[C@H](c4ccoc4)C[C@]3(C)[C@H]2C1=O
Mu-type opioid receptor
  Ki: > 5800 nM
[3]
  Ki: > 5000 nM

## CCNC(=O)O[C@H]1C[C@@H](C(=O)OC)[C@]2(C)CC[C@H]3C(=O)O[C@H](c4ccoc4)C[C@]3(C)[C@H]2C1=O
[1]
  Ki: > 10000 nM
Mu-type opioid receptor
  Ki: 1540 nM
[5]
  EC50: > 1000 nM
[3]
  Ki: > 10000 nM

## COC(=O)[C@@H]1C[C@H](O[C@@H]2CCCCO2)C(=O)[C@H]2[C@@]1(C)CC[C@H]1C(=O)O[C@H](c3ccoc3)C[C@]21C
[1]
  Ki: 6.21 nM
Rattus norvegicus
  Activity: Active
Mu-type opioid receptor
  Ki: > 10000 nM
[2]
  Emax: 109%
[3]
  Ki: > 10000 nM

## CCO[C@@H](CBr)O[C@H]1C[C@@H](C(=O)OC)[C@]2(C)CC[C@H]3C(=O)O[C@H](c4ccoc4)C[C@]3(C)[C@H]2C1=O
[1]
  Ki: 5260 nM
Mu-type opioid receptor
  Ki: > 3000 nM
[3]
  Ki: > 5000 nM

## CCOCO[C@H]1C[C@@H](C(=O)OC)[C@]2(C)CC[C@H]3C(=O)O[C@H](c4ccoc4)C[C@]3(C)[C@H]2C1=O [SALVINORIN B ETHOXYMETHYL ETHER]
[1]
  Ki: 3.13 nM
Mu-type opioid receptor
  Ki: 41 nM
[2]
  Emax: 127%
[3]
  Ki: 1020 nM

## COC(=O)[C@@H]1C[C@H](O[C@H]2CCCCO2)C(=O)[C@H]2[C@@]1(C)CC[C@H]1C(=O)O[C@H](c3ccoc3)C[C@]21C
[1]
  Ki: 300 nM
Mu-type opioid receptor
  Ki: > 10000 nM
[3]
  Ki: > 10000 nM

## COC(=O)[C@@H]1C[C@H](O[C@@H]2CCCO2)C(=O)[C@H]2[C@@]1(C)CC[C@H]1C(=O)O[C@H](c3ccoc3)C[C@]21C
[1]
  Ki: 75 nM
Mu-type opioid receptor
  Ki: > 10000 nM
[4]
  ED50: 1220 nM
[2]
  Emax: 112%
[3]
  Ki: > 10000 nM

## COC(=O)[C@@H]1C[C@H](OC=O)C(=O)[C@H]2[C@@]1(C)CC[C@H]1C(=O)O[C@H](c3ccoc3)C[C@]21C
[1]
  Ki: 41 nM
Mu-type opioid receptor
  Ki: > 10000 nM
[3]
  Ki: > 10000 nM

## CCO[C@H](CBr)O[C@H]1C[C@@H](C(=O)OC)[C@]2(C)CC[C@H]3C(=O)O[C@H](c4ccoc4)C[C@]3(C)[C@H]2C1=O
[1]
  Ki: 7440 nM
Mu-type opioid receptor
  Ki: 3520 nM
[3]
  Ki: > 5000 nM

## CCOC(=O)O[C@H]1C[C@@H](C(=O)OC)[C@]2(C)CC[C@H]3C(=O)O[C@H](c4ccoc4)C[C@]3(C)[C@H]2C1=O
[1]
  Ki: 171 nM
Mu-type opioid receptor
  Ki: > 10000 nM
[3]
  Ki: > 10000 nM

## CCO[C@@H](C)O[C@H]1C[C@@H](C(=O)OC)[C@]2(C)CC[C@H]3C(=O)O[C@H](c4ccoc4)C[C@]3(C)[C@H]2C1=O
Mu-type opioid receptor
  Ki: 777 nM
[3]
  Ki: > 5000 nM

## COC(=O)[C@@H]1C[C@H](OC(C)=O)C(=O)[C@H]2[C@@]1(C)CC[C@H]1C(=O)O[C@H](C(=O)N3CCCCC3)C[C@]21C
[1]; cho
  Ki: 140 nM
[4]
  ED50: 5110 nM
[2]
  Emax: 85%
